Results collected from several papers.
Compare with care: the assays were run in different laboratories.
Effect on: cell growth or viability

SMILES | cell line | technique | time | setting | IC50 [µM]
CCC(=O)Nc1cc(Nc2nc(Nc3cnn(C)c3)c3sccc3n2)c(OC)cc1N(C)CCN(C)C | NCI-H1975 | MTT |  |  | > 50
CC(C)[C@H](N)C(=O)N1CCC[C@H]1B(O)O | SET-2 | ATP luminescence | 48 h |  | 0.006
O=c1ccc2ccc(O)c(CO)c2o1 | HEK293 | MTT | 36 h |  | > 20
Cc1[nH]cc(Br)c(=O)c1-c1ccc(Oc2ccc(OC(F)(F)F)cc2)cc1 | HEK293 |  |  |  | > 10
CCC(=O)Nc1cc(Nc2nc(N3CCc4sccc4C3)c3cccnc3n2)c(OC)cc1N(C)C | NCI-H1975 | MTT |  |  | 3.84
Clc1ccc2c(NN=Cc3cccs3)ccnc2c1 | HEK293 |  |  |  | > 10
O=C1Nc2ccccc2-c2cnc(NCc3c(F)ccc4c3CCO4)n3cnc1c23 | KARPAS-422 | CCK-8 | 7 days |  | 0.0683
Cc1c(O)ccc2ccc(=O)oc12 | HEK293 | MTT | 36 h |  | > 20
COc1cc(N(C)CCN(C)C)c(NC(=O)C=C(C)C)cc1Nc1nc(N2CCc3sccc3C2)c2sccc2n1 | NCI-H1975 | MTT |  |  | 9.93
Cc1[nH]c(C)c(-c2ccc(OCc3cc(C(F)(F)F)cc(C(F)(F)F)c3)nc2)c(=O)c1Br | HEK293 |  |  |  | > 10
Cc1c(NC(=O)c2ccc(C(C)(C)C)cc2)cccc1-c1cn(C)c(=O)c(Nc2ccc(C(=O)N3CCOCC3)cc2)n1 | CNE2Z |  |  |  | > 10
CCSC(=O)c1ncn2c(=O)n(C)nnc12 | T98G | resazurin | 7 days |  | 327
COc1cccc(Oc2ccccc2NC(=O)CNC(=O)c2c(C)cc(C)cc2C)c1 | A673 |  |  |  | 5.5
Cc1cc(=O)c(-c2ccc(OCc3ccc(OC(F)(F)F)cc3)cc2)c(C)[nH]1 | HEK293 |  |  |  | > 10
COc1cc2c(Nc3ccc(Cl)c(Cl)c3F)ncnc2cc1OC[C@@H]1C[C@@H]2CN(C)C[C@@H]2C1 | GBM6 | ATP luminescence | 18 days | 3D culture | 0.102
C=CC(=O)Nc1cc(Nc2nc(Nc3cnn(C)c3)c3sccc3n2)c(OC)cc1N(C)CCN(C)C | NCI-H1975 | MTT |  |  | 4.54
CCOC(=O)c1cn(CC)c2cc(OCc3ccccc3)ccc2c1=O | HEK293 |  |  |  | > 10
C=C(Cl)C(=O)Nc1cc(Nc2nc(Nc3cnn(C)c3)c3sccc3n2)c(OC)cc1N1CCN(C)CC1 | NCI-H1975 | MTT |  |  | 0.106
Cc1cc(=O)c(-c2ccc(Oc3ccc(Cl)cc3Cl)cc2)c(C)[nH]1 | HEK293 |  |  |  | > 10
COc1cc(N(C)CCN(C)C)c(NC(=O)C=C(C)C)cc1Nc1nc(Nc2cnn(C)c2)c2sccc2n1 | NCI-H1975 | MTT |  |  | 0.418
CCCCCCCc1ccc(-c2c(C)[nH]c(C)c(Cl)c2=O)cn1 | HEK293 |  |  |  | > 10
COc1ccc(F)cc1C(=O)NCc1ccc(-c2nn([C@@H](C)C(F)(F)F)c(N)c2C(N)=O)cc1 | Rec1 | ATP luminescence | 72 h |  | 0.0031
C=C(Cl)C(=O)Nc1cc(Nc2nc(N3CCOCC3)c3sccc3n2)c(OC)cc1N(C)CCN(C)C | NCI-H1975 | MTT |  |  | 0.12
CC(=O)Oc1ccc2ccc(=O)oc2c1CBr | HEK293 | MTT | 36 h |  | > 20
Cn1nnc2c(C(=O)N3CCCC3)ncn2c1=O | T98G | resazurin | 7 days |  | 186
CCC(=O)Nc1cc(Nc2nc(N3CCOCC3)c3sccc3n2)c(OC)cc1N(C)CCN(C)C | NCI-H1975 | MTT |  |  | > 50
